Source: PMC3776982 (British Journal of Cancer, 2013)
Like-named read-outs stand apart in the source and are kept apart here.

How the values were obtained:
[1] = tested on: previously treated SCLC patients; experiment: Adverse events; format: in vivo, human
Outline: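 Toxicities graded by CTCAE v3.0 in adults with SCLC that had progressed after ≥2 prior chemotherapy regimens, including a platinum one. Paclitaxel 175 mg m−2 was given as a 3-h IV infusion every 3 weeks. Everolimus was given orally once daily (2.5, 5 or 10 mg) over 21-day courses. Patients were assessed weekly during cycle 1, then every 3 weeks.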

[2] = tested on: previously treated SCLC patients; format: in vivo, human
Outline: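 Open-label 3-level escalation of oral daily everolimus (2.5→5→10 mg) with fixed paclitaxel 175 mg m−2 every 3 weeks; up to six patients per level, no intrapatient escalation. DLT was assessed in cycle 1 and defined as: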

[3] = tested on: small-cell lung cancer (SCLC); experiment: Tumour response according to RECIST version 1.1; format: in vivo, human; conditions: + paclitaxel
[4] = Everolimus pharmacokinetics in whole blood; format: in vivo, human
Outline: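 Samples were taken from six expansion-cohort patients at the MTD with paclitaxel, 10 per patient. Post-dose samples were drawn at 1, 2, 4, 6, 12 and 24 h on day 1 of cycle 2. Everolimus was quantified in whole blood by LC-MS/MS after protein precipitation.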

[5] = tested on: small-cell lung cancer (SCLC); experiment: Tumour response by phospho-Akt and phospho-S6 expression; format: in vivo, human; conditions: everolimus + paclitaxel
Outline: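 Pretreatment tumour specimens were formalin-fixed and paraffin-embedded, cut into 4 μm sections, deparaffinised in xylene and rehydrated. Sections were immunostained on an autostainer with polymer detection, using rabbit monoclonal phospho-Akt (Ser473) at 1:80 and phospho-S6 (Ser235/236) at 1:200. Tumour response was assessed every two cycles by RECIST 1.1.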

[6] = tested on: breast cancer; conditions: 10 mg everolimus daily, patients with breast cancer; ref Ellard et al, 2009; cited from earlier work
[7] = all everolimus doses (n=20), any grade, + 3-weekly paclitaxel 175 mg m^−2
[8] = everolimus 2.5 mg daily (n=6), grade 1/2, + 3-weekly paclitaxel 175 mg m^−2
[9] = everolimus 2.5 mg daily (n=6), grade 3/4, + 3-weekly paclitaxel 175 mg m^−2
[10] = everolimus 5 mg daily (n=11), grade 1/2, + 3-weekly paclitaxel 175 mg m^−2
[11] = everolimus 5 mg daily (n=11), grade 3/4, + 3-weekly paclitaxel 175 mg m^−2
[12] = everolimus 10 mg daily (n=3), grade 1/2, + 3-weekly paclitaxel 175 mg m^−2
[13] = everolimus 10 mg daily (n=3), grade 3/4, + 3-weekly paclitaxel 175 mg m^−2

In the case of `CO[C@H]1C[C@@H]2CC[C@@H](C)[C@@](O)(O2)C(=O)C(=O)N2CCCC[C@H]2C(=O)O[C@H]([C@H](C)C[C@@H]2CC[C@@H](OCCO)[C@H](OC)C2)CC(=O)[C@H](C)/C=C(\C)[C@@H](O)[C@@H](OC)C(=O)[C@H](C)C[C@H](C)/C=C/C=C/C=C/1C` [everolimus], the “ALT increased (number of patients with adverse event)” value (“ALT increased” for short) [1, 7] is reported as 6, the “AST increased (number of patients with adverse event)” value (from here on “AST increased”) [1, 7] is reported as 6 and the “Anorexia (number of patients with adverse event)” value (from here on “Anorexia”) [1, 7] is reported as 6. For the same molecule, the “Diarrhoea (number of patients with adverse event)” value (“Diarrhoea” for short) [1, 7] was 3, the “Febrile neutropenia (number of patients with adverse event)” value (from here on “Febrile neutropenia”) [1, 7] was 1 and the “Itching (number of patients with adverse event)” value (“Itching” below) [1, 7] was 4. For the same molecule, the “Leukopenia (number of patients with adverse event)” value (shortened to “Leukopenia”) [1, 7] was 15, the “Neutropenia (number of patients with adverse event)” value [1, 7] was 16 and the “Pain (number of patients with adverse event)” value (“Pain” below) [1, 7] was 10. The “Pneumonitis (number of patients with adverse event)” value (“Pneumonitis” below) [1, 7] was 1, the “Stomatitis (number of patients with adverse event)” value (shortened to “Stomatitis”) [1, 7] was 8 and the “ALT increased” value [1, 8] was 1. The “AST increased” value [1, 8] was 1, the “Anaemia (number of patients with adverse event)” value (“Anaemia” below) [1, 8] was 5 and the “Anorexia” value [1, 8] was 2. The “Diarrhoea” value [1, 8] was 0, the “Febrile neutropenia” value [1, 8] was 0 and the “Hyperglycemia (number of patients with adverse event)” value [1, 8] was 6. The “Hypertriglycemia (number of patients with adverse event)” value (“Hypertriglycemia” below) [1, 8] was 3, the “Itching” value [1, 8] was 0 and the “Leukopenia” value [1, 8] was 4. For the same molecule, the “Neuropathy (number of patients with adverse event)” value (“Neuropathy” for short) [1, 8] was 1, the “Neutropenia (number of patients with adverse event)” value [1, 8] was 3 and the “Pain” value [1, 8] was 2. The “Pneumonitis” value [1, 8] was 0, the “Stomatitis” value [1, 8] was 2 and the “Thrombocytopenia (number of patients with adverse event)” value [1, 8] was 2. For the same molecule, the “Vomiting (number of patients with adverse event)” value (“Vomiting” below) [1, 8] was 0, the “ALT increased” value [1, 9] was 0 and the “AST increased” value [1, 9] was 0. For the same molecule, the “Anaemia” value [1, 9] was 0, the “Anorexia” value [1, 9] was 0 and the “Diarrhoea” value [1, 9] was 0. For the same molecule, the “Febrile neutropenia” value [1, 9] was 0, the “Hyperglycemia (number of patients with adverse event)” value [1, 9] was 0 and the “Hypertriglycemia” value [1, 9] was 0. For the same molecule, the “Itching” value [1, 9] was 0, the “Leukopenia” value [1, 9] was 1 and the “Neuropathy” value [1, 9] was 0. The “Neutropenia (number of patients with adverse event)” value [1, 9] was 1, the “Pain” value [1, 9] was 0 and the “Pneumonitis” value [1, 9] was 0. For the same molecule, the “Stomatitis” value [1, 9] was 0, the “Thrombocytopenia (number of patients with adverse event)” value [1, 9] was 0 and the “Vomiting” value [1, 9] was 0. For the same molecule, the “ALT increased” value [1, 10] was 5, the “AST increased” value [1, 10] was 4 and the “Anaemia” value [1, 10] was 10. The “Anorexia” value [1, 10] was 3, the “Diarrhoea” value [1, 10] was 2 and the “Febrile neutropenia” value [1, 10] was 0. For the same molecule, the “Hyperglycemia (number of patients with adverse event)” value [1, 10] was 9, the “Hypertriglycemia” value [1, 10] was 2 and the “Itching” value [1, 10] was 2. The “Leukopenia” value [1, 10] was 4, the “Neuropathy” value [1, 10] was 3 and the “Neutropenia (number of patients with adverse event)” value [1, 10] was 3. The “Pain” value [1, 10] was 6, the “Pneumonitis” value [1, 10] was 1 and the “Stomatitis” value [1, 10] was 5. The “Thrombocytopenia (number of patients with adverse event)” value [1, 10] was 3, the “Vomiting” value [1, 10] was 2 and the “ALT increased” value [1, 11] was 0. For the same molecule, the “AST increased” value [1, 11] was 0, the “Anaemia” value [1, 11] was 1 and the “Anorexia” value [1, 11] was 0. For the same molecule, the “Diarrhoea” value [1, 11] was 0, the “Febrile neutropenia” value [1, 11] was 1 and the “Hyperglycemia (number of patients with adverse event)” value [1, 11] was 0. For the same molecule, the “Hypertriglycemia” value [1, 11] was 0, the “Itching” value [1, 11] was 0 and the “Leukopenia” value [1, 11] was 4. The “Neuropathy” value [1, 11] was 1, the “Neutropenia (number of patients with adverse event)” value [1, 11] was 6 and the “Pain” value [1, 11] was 0. For the same molecule, the “Pneumonitis” value [1, 11] was 0, the “Stomatitis” value [1, 11] was 0 and the “Thrombocytopenia (number of patients with adverse event)” value [1, 11] was 1. For the same molecule, the “Vomiting” value [1, 11] was 0, the “ALT increased” value [1, 12] was 0 and the “AST increased” value [1, 12] was 1. The “Anaemia” value [1, 12] was 3, the “Anorexia” value [1, 12] was 1 and the “Diarrhoea” value [1, 12] was 1. For the same molecule, the “Febrile neutropenia” value [1, 12] was 0, the “Hyperglycemia (number of patients with adverse event)” value [1, 12] was 2 and the “Hypertriglycemia” value [1, 12] was 2. For the same molecule, the “Itching” value [1, 12] was 2, the “Leukopenia” value [1, 12] was 2 and the “Neuropathy” value [1, 12] was 2. The “Neutropenia (number of patients with adverse event)” value [1, 12] was 1, the “Pain” value [1, 12] was 2 and the “Pneumonitis” value [1, 12] was 0. The “Stomatitis” value [1, 12] was 1, the “Thrombocytopenia (number of patients with adverse event)” value [1, 12] was 2 and the “Vomiting” value [1, 12] was 0. The “ALT increased” value [1, 13] was 0, the “AST increased” value [1, 13] was 0 and the “Anaemia” value [1, 13] was 0. For the same molecule, the “Anorexia” value [1, 13] was 0, the “Diarrhoea” value [1, 13] was 0 and the “Febrile neutropenia” value [1, 13] was 0. The “Hyperglycemia (number of patients with adverse event)” value [1, 13] was 1, the “Hypertriglycemia” value [1, 13] was 0 and the “Itching” value [1, 13] was 0. For the same molecule, the “Leukopenia” value [1, 13] was 0, the “Neuropathy” value [1, 13] was 0 and the “Neutropenia (number of patients with adverse event)” value [1, 13] was 2. For the same molecule, the “Pain” value [1, 13] was 0, the “Pneumonitis” value [1, 13] was 0 and the “Stomatitis” value [1, 13] was 0. For the same molecule, the “Thrombocytopenia (number of patients with adverse event)” value [1, 13] was 2, the “Vomiting” value [1, 13] was 0 and the “Dose-limiting toxicity, cycle 1: Hyperglycemia (number of patients)” value [2, 7] was 1. For the same molecule, the “Dose-limiting toxicity, cycle 1: Thrombocytopenia (number of patients)” value [2, 7] was 2, the “Patients who experienced DLT in cycle 1” value ([2]; dose level 1 (everolimus 2.5 mg daily), six patients, + 3-weekly paclitaxel 175 mg m^−2) was “None” and the “Dose-limiting toxicity, cycle 1: Hyperglycemia (number of patients)” value [2, 8] was 0. For the same molecule, the “Dose-limiting toxicity, cycle 1: Thrombocytopenia (number of patients)” value [2, 8] was 0, the “Dose-limiting toxicity, cycle 1: Hyperglycemia (number of patients)” value [2, 9] was 0 and the “Dose-limiting toxicity, cycle 1: Thrombocytopenia (number of patients)” value [2, 9] was 0. The “Dose-limiting toxicity, cycle 1: Hyperglycemia (number of patients)” value [2, 10] was 0, the “Dose-limiting toxicity, cycle 1: Thrombocytopenia (number of patients)” value [2, 10] was 0 and the “Dose-limiting toxicity, cycle 1: Hyperglycemia (number of patients)” value [2, 11] was 0. For the same molecule, the “Dose-limiting toxicity, cycle 1: Hyperglycemia (number of patients)” value [2, 12] was 0, the “Dose-limiting toxicity, cycle 1: Thrombocytopenia (number of patients)” value [2, 12] was 0 and the “Dose-limiting toxicity, cycle 1: Hyperglycemia (number of patients)” value [2, 13] was 1. The “Dose-limiting toxicity, cycle 1: Thrombocytopenia (number of patients)” value [2, 13] was 1, the “MTD and recommended phase-2 dose (dose level)” value ([2]; level 2 = everolimus 5 mg daily + 3-weekly paclitaxel 175 mg m^−2) was “level 2” and the “Maximum tolerated dose (MTD) of everolimus” value ([2]; once daily, in combination with paclitaxel 175 mg m^−2 every 3 weeks) was 5 mg. For the same molecule, the Objective response rate ([3]; dose level 1 (everolimus 2.5 mg daily), one out of 6 patients) was 17%, the Objective response rate ([3]; dose level 2 (everolimus 5 mg daily), 2 out of 10 patients) was 20% and the Objective response rate ([3]; dose level 3 (everolimus 10 mg daily), 2 out of 3 patients) was 67%. The “Interpatient coefficient of variation of pharmacokinetic parameters” value ([4]; all parameters except Cmin, everolimus 5 mg daily with paclitaxel) was “less than 40%”, the “Interpatient coefficient of variation of Cmin” value ([4]; everolimus 5 mg daily with paclitaxel) was 52% and the AUC(0-t) ([4]; human, whole blood, po, 5 mg) was 284 ng·h/mL. The Cmax ([4]; human, whole blood, po, 5 mg) was 24.4 ng/mL, the Tmax ([4]; human, whole blood, po, 5 mg) was 0.98 to 6.02 h and the “Response in phospho-S6-negative group (responders/patients)” value [5] was 1/3. For the same molecule, the “Response in phospho-S6-positive group (responders/patients)” value [5] was 1/3, the “Objective responses in patients with phospho-Akt-negative tumours” value ([5]; four patients) was “two objective responses” and the “Objective response in phospho-Akt-positive patients” value ([5]; two patients (one stable and one progressive disease)) was “No objective response”. For the same molecule, the Response rate [6] was 12%.
